One series has as its target Acetylcholinesterase (Electrophorus electricus, UniProt O42275). Description: Inhibition of electric eel AChE using acetylthiocholine as substrate incubated for 15 mins by Ellman's method. Background: Ellman's reagent forms a yellow product with free thiols.
In series [1] the target is T1, Amine oxidase [flavin-containing] A (Homo sapiens, UniProt P21397).
T1 sequence (P21397 whole entry): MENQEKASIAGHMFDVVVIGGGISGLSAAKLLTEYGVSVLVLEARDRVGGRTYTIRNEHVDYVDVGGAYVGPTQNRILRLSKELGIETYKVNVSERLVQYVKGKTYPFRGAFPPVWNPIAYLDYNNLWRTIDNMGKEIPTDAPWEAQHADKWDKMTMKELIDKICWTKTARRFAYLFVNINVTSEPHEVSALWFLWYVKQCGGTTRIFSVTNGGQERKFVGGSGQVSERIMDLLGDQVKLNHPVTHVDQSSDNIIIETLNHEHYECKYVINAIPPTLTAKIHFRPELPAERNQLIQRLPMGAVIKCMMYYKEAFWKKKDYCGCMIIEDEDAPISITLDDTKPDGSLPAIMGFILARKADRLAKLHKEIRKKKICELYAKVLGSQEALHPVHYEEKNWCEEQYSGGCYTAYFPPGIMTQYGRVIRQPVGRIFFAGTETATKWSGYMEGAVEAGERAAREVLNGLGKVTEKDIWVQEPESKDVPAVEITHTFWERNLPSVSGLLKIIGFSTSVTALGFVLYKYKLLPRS
Description: Inhibition of recombinant human MAO-A at 10 uM using kynuramine as substrate after 30 mins by fluorescence method relative to control. Conditions: 0.5 h.

In series [2] the target is BuChE (butyrylcholinesterase) (Equus caballus, UniProt P81908). The series is described as follows: Inhibition of equine serum BuChE at 50 uM incubated for 15 mins by Ellman's method relative to control. Conditions: horse.
Sequence of BuChE (butyrylcholinesterase) (P81908 whole entry): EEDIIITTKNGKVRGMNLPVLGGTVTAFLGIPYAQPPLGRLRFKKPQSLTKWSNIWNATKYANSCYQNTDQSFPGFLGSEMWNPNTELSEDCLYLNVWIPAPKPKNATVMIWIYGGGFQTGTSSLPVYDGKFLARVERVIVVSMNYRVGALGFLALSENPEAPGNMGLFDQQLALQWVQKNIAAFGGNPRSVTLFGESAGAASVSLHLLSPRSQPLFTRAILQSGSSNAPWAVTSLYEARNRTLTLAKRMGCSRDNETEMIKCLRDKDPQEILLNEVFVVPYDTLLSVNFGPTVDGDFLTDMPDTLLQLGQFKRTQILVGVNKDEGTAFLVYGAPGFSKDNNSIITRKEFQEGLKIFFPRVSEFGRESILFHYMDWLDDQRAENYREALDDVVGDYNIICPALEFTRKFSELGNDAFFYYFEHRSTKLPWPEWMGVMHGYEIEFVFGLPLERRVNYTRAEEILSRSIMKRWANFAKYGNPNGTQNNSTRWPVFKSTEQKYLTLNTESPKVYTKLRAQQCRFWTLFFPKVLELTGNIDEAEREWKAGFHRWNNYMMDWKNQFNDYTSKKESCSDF
Series [3] deals with T2, Amine oxidase [flavin-containing] B (Homo sapiens, UniProt P27338).
T2 sequence (P27338 whole entry): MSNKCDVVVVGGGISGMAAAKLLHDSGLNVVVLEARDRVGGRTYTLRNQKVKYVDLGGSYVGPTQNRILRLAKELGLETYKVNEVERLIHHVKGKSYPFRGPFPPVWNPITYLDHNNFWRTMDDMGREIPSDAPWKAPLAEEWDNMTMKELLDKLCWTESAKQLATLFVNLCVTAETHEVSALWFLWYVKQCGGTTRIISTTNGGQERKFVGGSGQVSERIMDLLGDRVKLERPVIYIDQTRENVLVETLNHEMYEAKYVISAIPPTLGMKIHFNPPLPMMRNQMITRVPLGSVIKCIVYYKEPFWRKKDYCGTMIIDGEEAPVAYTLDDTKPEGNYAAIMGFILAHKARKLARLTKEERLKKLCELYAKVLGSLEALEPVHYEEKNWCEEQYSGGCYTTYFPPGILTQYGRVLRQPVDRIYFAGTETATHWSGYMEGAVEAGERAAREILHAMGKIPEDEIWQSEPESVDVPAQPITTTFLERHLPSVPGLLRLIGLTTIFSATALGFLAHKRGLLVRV

Series [4] can be described thus: Antioxidant activity assessed as trolox equivalent of […]-induced radical scavenging activity measured every minute for 90 mins by ORAC fluorescein assay. Format: functional. In short, it runs like this:
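Measured by the ORAC-FL fluorescein method. Values are given as μM Trolox equivalent per μM of test compound.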

Another series addresses Cholinesterase (Equus caballus, UniProt P81908). Format: ADME.
Series [5] is described as follows: Selectivity index, ratio of IC50 for equine serum BuChE to IC50 for electric eel AChE. In short, it runs like this:
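IC50 values for E. electricus AChE and equine serum BuChE came from a modified Ellman assay, each the mean of three independent experiments run in triplicate. The selectivity index is the ratio of the two IC50 values.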

Series [6] can be described thus: Effective permeability of the compound by PAMPA. Format: physicochemical. Conditions: read-out: Peff. In general terms: The PAMPA barrier holds no transporters, so it reflects passive diffusion.
In series [7] the target is Acetylcholinesterase (Electrophorus electricus) (UniProt O42275). Description: Inhibition of electric eel AChE at 50 uM using acetylthiocholine as substrate incubated for 15 mins by Ellman's method relative to control.
Sequence of Acetylcholinesterase (Electrophorus electricus) (O42275 24-633 limits assumed): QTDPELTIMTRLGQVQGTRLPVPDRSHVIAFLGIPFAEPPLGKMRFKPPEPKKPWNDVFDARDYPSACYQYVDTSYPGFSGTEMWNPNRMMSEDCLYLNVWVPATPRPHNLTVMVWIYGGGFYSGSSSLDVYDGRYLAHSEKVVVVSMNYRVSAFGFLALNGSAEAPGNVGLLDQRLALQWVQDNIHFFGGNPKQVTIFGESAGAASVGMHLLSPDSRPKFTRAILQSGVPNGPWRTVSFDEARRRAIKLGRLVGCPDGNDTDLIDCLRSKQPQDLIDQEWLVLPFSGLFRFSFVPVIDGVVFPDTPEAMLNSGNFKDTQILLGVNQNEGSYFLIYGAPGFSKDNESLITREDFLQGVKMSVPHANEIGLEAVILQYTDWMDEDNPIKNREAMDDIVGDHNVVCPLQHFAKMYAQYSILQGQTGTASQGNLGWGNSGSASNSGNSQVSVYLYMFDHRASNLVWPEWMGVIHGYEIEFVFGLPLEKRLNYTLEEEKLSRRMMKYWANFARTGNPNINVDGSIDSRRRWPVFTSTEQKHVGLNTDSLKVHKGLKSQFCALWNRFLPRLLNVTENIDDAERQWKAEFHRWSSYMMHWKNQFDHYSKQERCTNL

Sequence of Acetylcholinesterase (O42275 whole entry): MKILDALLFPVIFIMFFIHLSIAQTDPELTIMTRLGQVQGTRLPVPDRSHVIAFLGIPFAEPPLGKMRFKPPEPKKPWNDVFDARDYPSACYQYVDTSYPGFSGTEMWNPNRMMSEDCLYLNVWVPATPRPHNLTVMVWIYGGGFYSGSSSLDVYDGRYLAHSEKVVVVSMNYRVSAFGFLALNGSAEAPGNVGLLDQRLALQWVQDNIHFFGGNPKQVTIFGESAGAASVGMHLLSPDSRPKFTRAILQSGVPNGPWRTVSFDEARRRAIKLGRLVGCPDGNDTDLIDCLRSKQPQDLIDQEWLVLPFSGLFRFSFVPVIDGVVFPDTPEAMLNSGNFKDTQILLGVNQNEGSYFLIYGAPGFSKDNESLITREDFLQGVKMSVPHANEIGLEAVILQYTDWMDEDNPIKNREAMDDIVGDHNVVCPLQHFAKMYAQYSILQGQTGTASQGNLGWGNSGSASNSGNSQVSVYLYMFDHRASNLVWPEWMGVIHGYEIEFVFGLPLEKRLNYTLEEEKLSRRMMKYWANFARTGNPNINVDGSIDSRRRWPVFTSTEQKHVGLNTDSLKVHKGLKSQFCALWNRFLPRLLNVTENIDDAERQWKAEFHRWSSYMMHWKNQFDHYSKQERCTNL
Sequence of Cholinesterase (P81908 whole entry): as the sequence (P81908 whole entry) above

In the case of `CC(=O)c1ccc(OCCCN2CCCCC2)cc1O`, the IC50 (in general, the concentration that gives 50% inhibition) worked out at 29.2 µM against Acetylcholinesterase and 2.8 µM in [3]. Also, in [1], the inhibition (commonly the change of the read-out against control, counted positive when it falls) at 10 µM was less than 5%. Further, the inhibition at 0.25 h, 50 µM in [2] is less than 5%. Moreover, the Activity in series [4] turned out to be 1.1 equiv.
With `CC(=O)c1ccc(OCCCCCN2CCN(c3ncccn3)CC2)cc1O`, the IC50 amounted to 51.8 µM against Acetylcholinesterase, 137 µM against Cholinesterase and 15.5 µM in series [3]. In series [1], the inhibition at 10 µM was less than 5%. Also, the Ratio IC50 in [5] is 2.6. In addition, the Activity in series [4] was 1 equiv.
As for `C[C@]12CC[C@H]3[C@@H](CCC4=CC(=O)CC[C@@]43C)[C@@H]1CC[C@@H]2O` [TESTOSTERONE], in series [6], the Papp fell in the range of 163 to 170 nm/s.
`CC(=O)c1ccc(OCCCCCCN2CCN(c3ncccn3)CC2)cc1O`: the IC50 on Acetylcholinesterase was determined as 57 µM; in series [3], 34.6 µM. For the same compound, in [1], the inhibition at 10 µM was less than 5%. For the same compound, the inhibition at 0.25 h, 50 µM in series [2] is less than 5%. Also, the Activity in series [4] is 0.98 equiv.
`Cn1c(=O)c2[nH]cnc2n(C)c1=O.O` [THEOPHYLLINE]: the Papp in [6] was in the range of 1 to 1.2 nm/s.
With `CC(=O)c1ccc(OCCCCCN2CCCCC2)cc1O`, the IC50 came to 5.5 µM at Acetylcholinesterase and 6.1 µM in [3]. Further, the inhibition at 10 µM in series [1] was less than 5%. The compound also returned an inhibition at 0.25 h, 50 µM in [2] of 27.9%. The Activity in series [4] was found to be 1.1 equiv.
In the same order, the values of `CC(=O)c1ccc(OCCCN2CCN(c3ncccn3)CC2)cc1O` are 26.3 µM, 15.1 µM, less than 5%, less than 5% and 0.95 equiv.
In the same order, the values of `CC(=O)c1ccc(OCCCCN2CCN(Cc3ccccc3)CC2)cc1O` are 2.2 µM, 15.9 µM, less than 5%, 11.5% and 1.4 equiv.
On to `Clc1cccc(Cl)c1N=C1NCCN1` [CLONIDINE], for which, in series [6], the Papp lay within 51 to 53 nm/s.
Consider `CC(=O)c1ccc(OCCCN2CCN(c3ccccn3)CC2)cc1O`, for which the IC50 against Acetylcholinesterase worked out at 15.2 µM; in series [3] it was 11.7 µM. Further, in series [1], the inhibition at 10 µM was less than 5%. Moreover, the inhibition at 0.25 h, 50 µM in series [2] stood at 8.8%. Moreover, the Activity in series [4] was 0.98 equiv.
Consider `Cn1c(=O)c2c(ncn2C)n(C)c1=O` [CAFFEINE], for which the Papp in series [6] fell in the range of 12.8 to 13 nm/s.
For the compound `CC(=O)c1ccc(OCCCCN2CCN(c3ccccn3)CC2)cc1O`, the IC50 against Acetylcholinesterase came to 18.4 µM; in series [3] it was 12 µM. For the same compound, the inhibition at 10 µM in series [1] is less than 5%. For the same compound, the inhibition at 0.25 h, 50 µM in [2] is less than 5%. Further, the Activity in series [4] came to 1.1 equiv.
For `CC(=O)c1ccc(OCCCCCN2CCCC2)cc1O`, the IC50 was determined as 6.3 µM at Acetylcholinesterase, 37.2 µM on Cholinesterase and 3.5 µM in [3]. Also, the inhibition at 10 µM in series [1] was less than 5%. In series [5], the Ratio IC50 was 5.9. In series [4], the Activity stood at 1 equiv.
In the case of `CC(=O)c1ccc(OCCCCN2CCCC2)cc1O`, the IC50 worked out at 16.7 µM at Acetylcholinesterase and 1.8 µM in [3]. Moreover, in series [1], the inhibition at 10 µM is less than 5%. The inhibition at 0.25 h, 50 µM in [2] was 18.4%. In addition, the Activity in [4] stood at 1 equiv.
For `CCn1cc(C(=O)O)c(=O)c2cc(F)c(N3CCNCC3)nc21` [ENOXACIN], the Papp in [6] was in the range of 4.7 to 9 nm/s.
On to `CC(=O)c1ccc(O)cc1O`, for which the inhibition in series [7] was less than 5%. The compound also had an inhibition at 0.25 h, 50 µM in series [2] of less than 5%. Further, in series [4], the Activity was 2.5 equiv.
Turning to `CC(=O)c1ccc(OCCCCCCN2CCN(c3ccccn3)CC2)cc1O`, the IC50 against Acetylcholinesterase is 25.8 µM; in series [3] it was 20.7 µM. In addition, the inhibition at 10 µM in [1] was less than 5%. Also, the inhibition at 0.25 h, 50 µM in series [2] was less than 5%. In addition, the Activity in series [4] turned out to be 1.1 equiv.
Regarding `CC(=O)c1ccc(OCCCCCCN2CCCCC2)cc1O`, the values for the IC50 (against Acetylcholinesterase; at Cholinesterase; in series [3]) were 2.9 µM, 45.7 µM and 26.6 µM, respectively. In addition, the inhibition at 10 µM in series [1] is less than 5%. Also, in series [5], the Ratio IC50 came to 15.8. For the same compound, the Activity in [4] worked out at 0.98 equiv.
As to `CC(=O)c1ccc(OCCCCCCN2CCN(Cc3ccccc3)CC2)cc1O`, the IC50 against Acetylcholinesterase came out at 16.8 µM; at Cholinesterase it was 75.4 µM; in [3], 30.8 µM. In addition, the inhibition at 10 µM in series [1] was less than 5%. In series [5], the Ratio IC50 was determined as 4.5. In [4], the Activity was 1.3 equiv.
Take `CC(=O)c1ccc(OCCCCN2CCCCC2)cc1O`: the IC50 against Acetylcholinesterase was found to be 8.8 µM; in series [3], 2.5 µM. For the same compound, the inhibition at 10 µM in series [1] was less than 5%. For the same compound, the inhibition at 0.25 h, 50 µM in [2] stood at 21.4%. The Activity in series [4] came out at 1 equiv.
Take `CC(=O)c1ccc(OCCCCCCN2CCCC2)cc1O`: the IC50 against Acetylcholinesterase worked out at 3.9 µM; on Cholinesterase, 46.5 µM; in [3], 12.2 µM. Besides, the inhibition at 10 µM in series [1] was less than 5%. Also, the Ratio IC50 in series [5] was 11.9. The Activity in series [4] turned out to be 1 equiv.
Regarding `CC(=O)c1ccc(OCCCCCN2CCN(Cc3ccccc3)CC2)cc1O`, the IC50 against Acetylcholinesterase amounted to 8.5 µM; against Cholinesterase, 46.1 µM; in [3] it was 26.8 µM. In series [1], the inhibition at 10 µM is less than 5%. The Ratio IC50 in series [5] came out at 5.4. In series [4], the Activity turned out to be 1.3 equiv.
For `CN1C(C(=O)Nc2ccccn2)=C(O)c2ccccc2S1(=O)=O` [PIROXICAM], the Papp in [6] lay in the range of 7.2 to 25 nm/s.
On to `CC(=O)c1ccc(OCCCN2CCCC2)cc1O`, for which the IC50 against Acetylcholinesterase is 41.3 µM; in series [3], 0.62 µM. The inhibition at 10 µM in [1] was less than 5%. For the same compound, the inhibition at 0.25 h, 50 µM in series [2] is less than 5%. Also, in series [4], the Activity stood at 1 equiv.
`CCn1cc(C(=O)O)c(=O)c2cc(F)c(N3CCNCC3)cc21` [NORFLOXACIN]: the Papp in series [6] was in the range of 1 to 4.2 nm/s.
Take `CC(=O)c1ccc(OCCCCCN2CCN(c3ccccn3)CC2)cc1O`: the IC50 at Acetylcholinesterase is 21.9 µM; in series [3], 16.7 µM. In addition, the inhibition at 10 µM in [1] was less than 5%. For the same compound, the inhibition at 0.25 h, 50 µM in series [2] is less than 5%. Moreover, in series [4], the Activity amounted to 0.99 equiv.
In the case of `CC(=O)c1ccc(OCCCCN2CCN(c3ncccn3)CC2)cc1O`, the IC50 against Acetylcholinesterase was determined as 27.5 µM; in [3], 15.2 µM. Further, the inhibition at 10 µM in series [1] is less than 5%. In [2], the inhibition at 0.25 h, 50 µM is less than 5%. Further, the Activity in [4] worked out at 0.98 equiv.

The values above are taken from ChEMBL document CHEMBL4043276, “Design, synthesis and biological evaluation of 2-acetyl-5-O-(amino-alkyl)phenol derivatives as multifunctional agents for the treatment of Alzheimer's disease” (Bioorg Med Chem Lett, 2017).
